Laboratory results: article PMC5815829 (Journal of the American Chemical Society, 2017)
“Also recorded” adds a separate entry of the source. Read-outs that look alike come from different tables or passages of the source.

Legend:
s10• H6:GFP: loop:s11 = experiment: Displacement of bound s10 by excess s11; format: binding; settings: excess s11 added to isolated complex; data not shown
H6:GFP: loop:s11•s11 = settings: excess replacement peptide s11^222Q; cited from earlier work
H6:GFP: loop:s11 = settings: His-tag retained, cited from earlier work
[1] = system: truly truncated H6:GFP: loop:s11; experiment: Spontaneous dark reassembly with s11; format: binding; settings: 4 μM protein, 20 μM s11, dark
Procedure, shortened: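 Truncated protein made from intact GFP carrying a sacrificial loop: loop cut by proteolysis, then strand 11 stripped off in 6M Guanidinium-HCl. Protein separated from s11 peptide by size exclusion, refolded by rapid dilution into non-denaturing buffer, then thermally relaxed. 4 µM protein mixed with 20 µM s11 peptide without irradiation. Reassembly followed over time; second-order k reported in M-1s-1.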

s10• H6:s10:loop:GFP = settings: dark; cited from earlier work
H6:s10:loop:GFP = settings: cited from earlier work

Row | Sequence | displacement of bound s10 (s10• H6:GFP: loop:s11) | spontaneous off-rate of strand 11 (H6:GFP: loop:s11•s11) | binding of s11 in the dark (H6:GFP: loop:s11; listed as native peptide) | binding of s11 in the dark (H6:GFP: loop:s11) | rate constant k of spontaneous reassembly with s11 in the dark [1] | spontaneous off-rate of strand 10 (s10• H6:s10:loop:GFP) | reassembly with s10 in the dark (H6:s10:loop:GFP)
1 | HMVLLEFVTAA [s11] | able to displace the bound s10, and light accelerates this process | effectively zero | unable to displace the H6 slotted into this groove until it is vacated following light activation | unable to bind s11 in the dark; also recorded: does not rebind added synthetic strand 11 (s11) spontaneously in the dark | 1.2 × 10^0 M^−1 s^−1 | – | –
2 | NHYLSTQSVLS [s10] | – | – | – | – | – | very slow | readily reassembles
